Measurements as given in the RNAGym collection of RNA variant scans (doi:10.1126/science.aae0568).
This sample holds only a part of the variants without activity.

B1: tRNA (parent)
chain: GUUCCGUUGGCGUAAUGGUAACGCGUCUCCCUCCUAAGGAGAAGACUGCGGGUUCGAGUCCCGUACGGAACG

Variants of: B1
Experiment: yeast fitness relative to wild type (ratio to wild type); higher = fitter; tRNA-Arg(CCU), competitive growth, 37 C, YPD
Method in brief: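 Variants of the tRNA-Arg(CCU) gene were chemically synthesised with a 3% per-site mutation rate across 69 sites and placed at the native genomic locus in Saccharomyces cerevisiae. Six parallel replicates of the pooled strains were competed in YPD at 37°C for 24 hours, and gene amplicons from the start and end populations were read by 100-nucleotide paired-end sequencing. Darwinian fitness relative to wild type was derived from changes in genotype frequencies. Genotypes required ≥ 100 starting reads, and estimates < 0.5 were set to 0.5.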
Variant GUUCCCUCGGCGUAAUGGUAACGCGUCUCCCUCCUAAGGAGAAGACUGCGGGUUCGACUCCCGUACAGAACG [G6C U8C G58C G67A] has a yeast fitness of no more than 0.5. For GUUCCCUUGGCGGAAUGAUAACGCGUCUCCCUCCUAAGGAGAAGACUGCGGGUCAGAGUCCCGUACGGAACG [G6C U13G G18A U54C C55A], the yeast fitness was no more than 0.5. Variant GUUCCCUUGGCGUAAAGGUAACCCGUCUCCCUCCUAAGGAGAAGACUGCGGGUUCGAGUCCCGAACGGAACG [G6C U16A G23C U64A] has a yeast fitness of no more than 0.5. In the case of GUUCCCUUGGCGUAAUGGAUAGGCGUCCCCCUCAUAAGGAGAAGACUGCGGAUUCGAGUCCCGUACGGAACG [G6C U19A A20U C22G U28C C34A G52A], the yeast fitness is reported as no more than 0.5. GUUCCCUCGGCGUAAUGGUAACGCGUCUCCCUCCUAAGGAGAAGACUGCGGGUCCGAAUCCCGUACGGAACG [G6C U8C U54C G58A] gave a yeast fitness of no more than 0.5. GUUCCCUUGGCGUAAUGGUAACGCGCCUCCCUCCUAAGGAGAAGACUGCGGGUUCGAGUCCCGUACGAAACG [G6C U26C G68A] showed a yeast fitness of 0.537. For GUUCCCUCGGCGUAAUGGUAACGCGUCUCCCUCCUAAGGAACAGACUGCCGGUUCGAGUCCCGUACGGAGCG [G6C U8C G41A A42C G50C A70G], the yeast fitness was no more than 0.5. For GUUCCCUUGGCGGAAUGAUAACGCGUCUCCCUCCUAAGGAGAAGACUCCGGGUUCGAGUCCCGUACGUAACG [G6C U13G G18A G48C G68U], the yeast fitness was no more than 0.5. In the case of GUUCCCUUGGCGUAAUGGUAACGCGCCUCCCUCCUAAGGAGAAGACUGCGGGUUCGAGUCCCGAACGGAACG [G6C U26C U64A], the yeast fitness is reported as no more than 0.5. In the case of GUUCCCUUGGCGUAAUGGAAACGCGUCUCCCUCCUAAGGAGAAGACUGCGGGUUCGAGUCCCGUACGGAACG [G6C U19A], the yeast fitness is reported as 0.78. With GUUCCCUGGGCGUAAUGGGAACGCGUCUCCCUACUAAGGAGCAGACUGCGGGUUCGAAUCCCGUACGGAACG [G6C U8G U19G C33A A42C G58A] the yeast fitness was no more than 0.5. For GUUCCCUUGGCGGAAUGGUAAAGCGUCUCCCUCGUAAGGAGAAGACUGCGGGUUCGAGUCCAGUACGGAACG [G6C U13G C22A C34G C62A], the yeast fitness was 0.59. Variant GUUCCCUCGGCGUAAUGGUAACGCGUCUCCCUCCUAAGGAGAAGACUGUGGGUUCGAGUCCCGUACGGAACG [G6C U8C C49U] has a yeast fitness of 0.531. Work on GUUCCCUCGGCGUAAUGGUAACGCGUCUCCCUCCUAAGGAGAAGACUGCGGGUUCGAGUCCCGUAUGGAACG [G6C U8C C66U] yielded a yeast fitness of 0.73. With GUUCCCUUGGCGUAAUGGUAACGCGGCUCCCUCCUAAGGAGAAGACUGCGGGUUCGAGUCCCGUACGGAACG [G6C U26G] the yeast fitness was 0.721. In the case of GUUCCCUUGGCGUAAUGGUAACGCGCCUCCCUCCUAAGGAGAAGACUGCGGGUUCGAGUCCCGUACGGAACG [G6C U26C], the yeast fitness is reported as 0.959. GUUCCCUUGGCGUAAUGGUAACGCGACUCCCUCCUAAGGAGAAGACUGCGGGUUCGAGUCCCGUACGGAACG [G6C U26A] gave a yeast fitness of 0.641. GUUCCCUUGGCGUAAUGGAAACGCGUCUCCCUCCUAACGAGAAGACUGCGGGUUAGAGUCCCGUACGGAACG [G6C U19A G38C C55A] gave a yeast fitness of no more than 0.5. Work on GUUCCCUUGGCGGAAUGGUAACGCGUCUCCCUCCUAAGGAGAAGACUGCGGGUUGGAGUCCCGUACGGAACG [G6C U13G C55G] yielded a yeast fitness of 0.659. Work on GUUCCCUCGGCGUAAUGGUAACGCGUCUCCCUCCUAAGGAGAAGACUACGGGUUCGAGUCCCGUACGGAACG [G6C U8C G48A] yielded a yeast fitness of 0.664. Work on GUUCCCUCGGCGUAAUGGUAACGCAUCUCCCUCUUAAGGAGAUGACUGCGGGUUCGAGUCCCGUACGGAACG [G6C U8C G25A C34U A43U] yielded a yeast fitness of no more than 0.5. With GUUCCCUUGGCGCAAUGGUAACGCGUCUCCCUCCUAAGGAGAAGACUGCGGGUUCGAGUCCCGUACGGAACG [G6C U13C] the yeast fitness was 0.823. For GUUCCCUCGGCGUAAUGGUAACGCGUCUCCCUCCUAAGGACAAGACUGCGGGUUCGAGUCCCGUACGGAACG [G6C U8C G41C], the yeast fitness was no more than 0.5. GUUCCCUUGGCGCAAUGGUAACGCGUCUCCCUUCUAAGGAGCAGACUGCGGGUUCGAGUUCCGUACGGGACG [G6C U13C C33U A42C C60U A69G] showed a yeast fitness of 0.665. With GUUCCCUUGGCGAAAUGGUUGCGCGUCUCCCUCCUAAGGAGAAGACUGCGGGUUCGAGUCCCGUACGGUACG [G6C U13A A20U A21G A69U] the yeast fitness was no more than 0.5. With GUUCCCUCGGCGUAAUGGUAACGCGUCUCCCUCCUAAGGAGAAGACUGCGGGUUCAAGUCCCGUACGGAACG [G6C U8C G56A] the yeast fitness was 0.672. GUUCCCUCGGCGUAAUGGUAACGCGUCUCCCUCCUAAGGAGAAGACUGUGGGUUCGAGUCCCGUUCGGAACG [G6C U8C C49U A65U] showed a yeast fitness of no more than 0.5. Variant GUUCCCUUGGCGUAAUGGUAACGCGCCUCCCUCCUAUGGAGAUGACUGCGGGUUCGAGUCCCGUACGGAACG [G6C U26C A37U A43U] has a yeast fitness of no more than 0.5. For GUUCCCUUGGCGUAAGGGUAACGCGUCUCCCUCCUAAGGAGAAGACUGCGGGUUCGAGUCCUGUACGGAACG [G6C U16G C62U], the yeast fitness was 0.532. In the case of GUUCCCUUGGCGUAAGGGUAACGCGUUUCCCUCCUAAGGAGAAGACUGCGGGUUCGAGUGCCGUACGGAACG [G6C U16G C27U C60G], the yeast fitness is reported as 0.582. GUUCCCUCGGCGUAAUGGUAACGCGUCUCCCUUCUAAGGAGAGGACUGCGGGUUCGAAUUCCGUACGGAACG [G6C U8C C33U A43G G58A C60U] gave a yeast fitness of no more than 0.5. For GUUCCCUUGGCGUAAAGGUAACGCGUCUCACUCCUAAGGAGAAGACUGCGGGUUCGAGUCCCGUACGGUACG [G6C U16A C30A A69U], the yeast fitness was no more than 0.5. In the case of GUUCCCUUGGCGUAAUGGUAACGCGUCCCCCUCCUAAGGAGAAGAUUGCGGGUUCGAGUCCCGUACGGGACG [G6C U28C C46U A69G], the yeast fitness is reported as no more than 0.5. GUUCCCUUGGCGUAAAGGUAACGCGUCUCCCUCCUAAGGAGAAGACUGCGGGUUCGAGUCCCGUACGGAACG [G6C U16A] showed a yeast fitness of 0.631. Work on GUUCCCUUGGCGUAACGGUAACGCGUCUCCCUCCUAAGGAGAAGACUGCGGGUUCGAGUCCCGUACGGAACG [G6C U16C] yielded a yeast fitness of 0.803. In the case of GUUCCCUUGGCGUAAGGGUAACGCGUCUCCCUCCUAAGGAGAAGACUGCGGGUUCGAGUCCCGUACGGAACG [G6C U16G], the yeast fitness is reported as 0.68. In the case of GUUCCCUUGGCGGAAUGAUAACGCGUCUCCCUCCUAAGGAGAAGACUGCGGGUUGGAGUCCCGUACGGAACG [G6C U13G G18A C55G], the yeast fitness is reported as no more than 0.5. GUUCCCUUGGCGUAAGGGUAACGCGUCUCCCUCCAAAGGAGAAGACUGCGCGUUCGAGUCCCGUACGGAACG [G6C U16G U35A G51C] showed a yeast fitness of no more than 0.5.
